In assay [1] the target is T1, Melanocyte-stimulating hormone receptor (Homo sapiens, UniProt Q01726). The assay can be described thus: Agonist activity at human melanocortin receptor 1b expressed in CHO cells assessed as cAMP accumulation. It is filed as functional, cell-based. In outline:
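Dissociated CHO cells were spun 5 min and resuspended in Earle's balanced salt solution with 10 mM HEPES pH 7.5, 5 mM MgCl2, 1 mM glutamine and 1 mg/mL BSA. They were incubated 40 min at room temperature with compound (0.003–5000 nM) plus 0.6 mM IBMX, then lysed with 0.1 M HCl. cAMP was measured by Flashplate cAMP assay.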
Background: Cyclic AMP is a second messenger, typically raised through Gs and lowered through Gi signalling.

Assay [2] addresses T1, Melanocyte-stimulating hormone receptor. Put plainly: Displacement of [125I]NDPalphaMSH from human cloned melanocortin receptor 1b expressed in CHO cells. Format: cell-based.
Assay [3] has as its target T2, Melanocortin receptor 5 (Homo sapiens, UniProt P33032). The assay can be described thus: Displacement of [125I]NDPalphaMSH from human cloned MC5R expressed in CHO cells. Format: cell-based. A general note: Loss of bound radioactivity is the signal in a displacement assay; it reports binding, not function.
Assay [4] addresses Melanocortin receptor 4 (Homo sapiens, UniProt P32245). The assay can be described thus: Displacement of [125I]NDPalphaMSH from human cloned MC4R expressed in CHO cells. It is filed as cell-based.
Assay [5] addresses Melanocortin receptor 3 (Homo sapiens, UniProt P41968). Put plainly: Displacement of [125I]NDPalphaMSH from human cloned MC3R expressed in CHO cells. Format: cell-based.
Assay [6] addresses T2, Melanocortin receptor 5. The assay can be described thus: Agonist activity at human MC5R expressed in CHO cells assessed as cAMP accumulation. It is filed as functional, cell-based.

Starred links: 1 amine or outer side, 2 acyl side, 3 side chain; linkers in the order of their positions; H or OH if unused. Positions of bridges follow the written chain, without caps; N, C: chain ends. Non-standard residues stand in square brackets, D forms with d. Residues, ends and D or L forms follow the SMILES beside them. ξ: configuration not given here. X2 = O=C([C@@H](Cc1ccc(Cc2ccccc2)cc1)N[*:1])[*:2]; Oic(3aξ,7aξ) = O=C(O)[C@@H]1CC2CCCCC2N1; Pip = O=C(O)[C@@H]1CCCCN1; Nle = CCCC[C@H](N)C(=O)O

T1 sequence (Q01726 whole entry): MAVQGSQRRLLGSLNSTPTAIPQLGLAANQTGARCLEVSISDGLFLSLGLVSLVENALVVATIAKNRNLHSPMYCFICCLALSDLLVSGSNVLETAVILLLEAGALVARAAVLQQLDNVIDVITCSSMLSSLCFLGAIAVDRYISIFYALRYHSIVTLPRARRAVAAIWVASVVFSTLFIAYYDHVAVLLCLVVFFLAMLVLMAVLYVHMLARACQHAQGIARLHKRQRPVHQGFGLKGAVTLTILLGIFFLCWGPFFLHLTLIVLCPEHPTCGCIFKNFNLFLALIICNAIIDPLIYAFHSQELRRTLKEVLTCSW
T2 sequence (P33032 whole entry): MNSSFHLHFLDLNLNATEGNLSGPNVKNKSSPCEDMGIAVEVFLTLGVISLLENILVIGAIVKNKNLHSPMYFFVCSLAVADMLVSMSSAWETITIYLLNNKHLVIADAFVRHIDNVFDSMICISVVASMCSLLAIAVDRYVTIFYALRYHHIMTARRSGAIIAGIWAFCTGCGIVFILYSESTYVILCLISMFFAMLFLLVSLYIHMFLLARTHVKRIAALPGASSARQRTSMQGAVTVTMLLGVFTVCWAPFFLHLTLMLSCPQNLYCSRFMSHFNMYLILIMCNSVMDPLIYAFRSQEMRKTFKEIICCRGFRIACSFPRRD
Melanocortin receptor 4, sequence (P32245 whole entry): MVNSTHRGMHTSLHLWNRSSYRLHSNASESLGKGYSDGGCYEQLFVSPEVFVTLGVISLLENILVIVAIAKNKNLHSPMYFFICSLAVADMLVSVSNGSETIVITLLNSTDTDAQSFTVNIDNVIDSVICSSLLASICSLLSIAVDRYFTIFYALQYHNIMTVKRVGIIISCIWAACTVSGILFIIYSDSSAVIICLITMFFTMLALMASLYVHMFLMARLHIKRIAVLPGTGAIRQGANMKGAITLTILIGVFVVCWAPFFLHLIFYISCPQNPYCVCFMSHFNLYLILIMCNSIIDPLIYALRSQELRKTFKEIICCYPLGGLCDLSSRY
Melanocortin receptor 3, sequence (P41968 whole entry): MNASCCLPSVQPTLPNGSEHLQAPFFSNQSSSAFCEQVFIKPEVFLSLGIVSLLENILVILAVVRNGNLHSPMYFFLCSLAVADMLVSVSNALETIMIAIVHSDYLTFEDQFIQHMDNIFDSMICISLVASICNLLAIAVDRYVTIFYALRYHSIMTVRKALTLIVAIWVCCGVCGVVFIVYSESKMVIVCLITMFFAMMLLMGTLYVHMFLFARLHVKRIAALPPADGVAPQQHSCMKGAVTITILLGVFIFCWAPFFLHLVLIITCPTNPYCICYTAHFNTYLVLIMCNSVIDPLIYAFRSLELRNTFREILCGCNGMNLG

Turning to `CCCC[C@H](NC(C)=O)C(=O)N[C@H]1CC(=O)NCCCC[C@@H](C(N)=O)NC(=O)[C@H](Cc2c[nH]c3ccccc23)NC(=O)[C@@H]2CCCN2C(=O)[C@@H](Cc2ccccc2)NC(=O)[C@H](Cc2cnc[nH]2)NC1=O`, the EC50 (usually the midpoint of the concentration-response curve) in assay [1] was 1300 nM (agonist). In addition, in assay [2], the IC50 (usually the concentration that inhibits the measured activity by half) was 2500 nM (antagonist).

For the compound `CCCC[C@H](NC(C)=O)C(=O)N[C@H]1CC(=O)NCCCC[C@@H](C(N)=O)NC(=O)[C@H](Cc2c[nH]c3ccccc23)NC(=O)[C@@H]2CCCN2C(=O)[C@H](Cc2ccc(OC)cc2)NC(=O)[C@H](Cc2cnc[nH]2)NC1=O`, the 50% inhibitory concentration (IC50) in assay [2] was > 2000 nM.

As to `CCCC[C@H](NC(C)=O)C(=O)N[C@H]1CC(=O)NCCCC[C@@H](C(N)=O)NC(=O)[C@H](Cc2c[nH]c3ccccc23)NC(=O)[C@@H]2CCCCN2C(=O)[C@@H](Cc2ccc(-c3ccccc3)cc2)NC(=O)[C@@H]2Cc3ccccc3CN2C1=O`, the IC50 in assay [3] was 2.7 nM (antagonist); in assay [4], 720 nM (antagonist); in assay [5], 3900 nM (antagonist); in assay [2], 710 nM (antagonist). Besides, the values for the EC50 in assay [1] and in assay [6] were 130 nM (agonist) and 0.45 nM (agonist), respectively.

On to `CCCC[C@H](NC(C)=O)C(=O)N[C@H]1CC(=O)NCCCC[C@@H](C(N)=O)NC(=O)[C@H](Cc2c[nH]c3ccccc23)NC(=O)[C@@H]2CCCN2C(=O)[C@H](Cc2ccccc2)NC(=O)[C@H](Cc2cnc[nH]2)NC1=O`, for which the EC50 in assay [1] is > 1000 nM. In addition, the IC50 in assay [2] was 980 nM (antagonist).

For the compound `CCCC[C@H](NC(C)=O)C(=O)N[C@H]1CC(=O)NCCCC[C@@H](C(N)=O)NC(=O)[C@H](Cc2c[nH]c3ccccc23)NC(=O)[C@@H]2CCCN2C(=O)[C@@H](Cc2ccc(OC)cc2)NC(=O)[C@H](Cc2cnc[nH]2)NC1=O`, the EC50 in assay [1] was 50 nM (agonist). In assay [2], the IC50 is recorded as 500 nM (antagonist).

On to `CCCC[C@H](NC(C)=O)C(=O)N[C@H]1CC(=O)NCCCC[C@@H](C(N)=O)NC(=O)[C@H](Cc2c[nH]c3ccccc23)NC(=O)[C@@H]2CCCN2C(=O)[C@@H](CCC(=O)O)NC(=O)[C@H](Cc2c[nH]cn2)NC1=O`, for which the IC50 in assay [3], in assay [4], in assay [5] and in assay [2] was > 10000 nM each time.

Consider `CCCC[C@H](NC(C)=O)C(=O)N[C@H]1CC(=O)NCCCC[C@@H](C(N)=O)NC(=O)[C@H](Cc2c[nH]c3ccccc23)NC(=O)[C@@H]2CCCN2C(=O)[C@@H](Cc2ccc(-c3ccccc3)cc2)NC(=O)[C@@H]2CC3CCCCC3N2C1=O` (stereo not given in full), for which the IC50 was 10 nM (antagonist) in assay [3], 4700 nM (antagonist) in assay [4], 4400 nM (antagonist) in assay [5] and 7800 nM (antagonist) in assay [2]. The values for the EC50 in assay [1] and in assay [6] were > 2500 nM and 17 nM (agonist), respectively.

As for `CCCC[C@H](NC(C)=O)C(=O)N[C@H]1CC(=O)NCCCC[C@@H](C(N)=O)NC(=O)[C@H](Cc2c[nH]c3ccccc23)NC(=O)[C@@H]2CCCN2C(=O)[C@@H](Cc2cccs2)NC(=O)[C@H](Cc2cnc[nH]2)NC1=O`, the IC50 in assay [3], in assay [5] and in assay [2] was > 5000 nM throughout. Moreover, the values for the EC50 in assay [1] and in assay [6] were 540 nM (agonist) and > 1500 nM, respectively.

Take `CCCC[C@H](NC(C)=O)C(=O)N[C@H]1CC(=O)NCCCC[C@@H](C(N)=O)NC(=O)[C@H](Cc2c[nH]c3ccccc23)NC(=O)[C@@H]2CCCCN2C(=O)[C@@H](Cc2ccc(-c3ccccc3)cc2)NC(=O)[C@@H]2CC3CCCCC3N2C1=O` (stereo not given in full): the IC50 in assay [3] is 0.95 nM (antagonist); in assay [4], > 5000 nM; in assay [5], > 5000 nM; in assay [2] it was > 5000 nM. The EC50 in assay [6] is recorded as 0.99 nM (agonist).

On to `CCCC[C@H](NC(C)=O)C(=O)N[C@H]1CC(=O)NCCCC[C@@H](C(N)=O)NC(=O)[C@H](Cc2c[nH]c3ccccc23)NC(=O)[C@@H]2CCCN2C(=O)[C@@H](CC2CCCCC2)NC(=O)[C@H](Cc2c[nH]cn2)NC1=O`, for which the IC50 in assay [3], in assay [4], in assay [5] and in assay [2] was > 10000 nM throughout. Further, in assay [1], the EC50 was > 2500 nM.

As for `CCCC[C@H](NC(C)=O)C(=O)N[C@H]1CC(=O)NCCCC[C@@H](C(N)=O)NC(=O)[C@H](Cc2c[nH]c3ccccc23)NC(=O)[C@@H]2CCCN2C(=O)[C@@H](CCCCN)NC(=O)[C@H](Cc2cnc[nH]2)NC1=O`, the IC50 in assay [3], in assay [5] and in assay [2] was > 10000 nM throughout.

In the case of `CCCC[C@H](NC(C)=O)C(=O)N[C@H]1CC(=O)NCCCC[C@@H](C(N)=O)NC(=O)[C@H](Cc2c[nH]c3ccccc23)NC(=O)[C@@H]2CCCCN2C(=O)[C@@H](Cc2ccc(-c3ccccc3)cc2)NC(=O)[C@H](c2ccccc2)NC1=O`, the IC50 in assay [3] is 2.1 nM (antagonist); in assay [4], 990 nM (antagonist); in assay [5], > 1000 nM; in assay [2], > 1000 nM. Also, the EC50 in assay [6] is 0.29 nM (agonist).

With `CCCC[C@H](NC(C)=O)C(=O)N[C@H]1CC(=O)NCCCC[C@@H](C(N)=O)NC(=O)[C@H](Cc2c[nH]c3ccccc23)NC(=O)[C@@H]2CCCN2C(=O)[C@@H](Cc2ccc(O)cc2)NC(=O)[C@H](Cc2cnc[nH]2)NC1=O`, the EC50 in assay [1] is > 2500 nM. The 50% inhibitory concentration (IC50) in assay [2] is > 10000 nM.

In the case of `CCCC[C@H](NC(C)=O)C(=O)N[C@H]1CC(=O)NCCCC[C@@H](C(N)=O)NC(=O)[C@H](Cc2c[nH]c3ccccc23)NC(=O)[C@@H]2CCCN2C(=O)[C@@H](Cc2ccc([N+](=O)[O-])cc2)NC(=O)[C@H](Cc2cnc[nH]2)NC1=O`, the IC50 was 780 nM (antagonist) in assay [3], > 2000 nM in assay [5] and > 2000 nM in assay [2]. The EC50 in assay [1] is > 500 nM; in assay [6], 770 nM (agonist).

As for `CCCC[C@H](NC(C)=O)C(=O)N[C@H]1CC(=O)NCCCC[C@@H](C(N)=O)NC(=O)[C@H](Cc2c[nH]c3ccccc23)NC(=O)[C@@H]2CCCN2C(=O)[C@@H](C(c2ccccc2)c2ccccc2)NC(=O)[C@H](Cc2c[nH]cn2)NC1=O`, the IC50 is 1500 nM (antagonist) in assay [3] (cho), 74 nM (antagonist) in assay [4] (cho), > 10000 nM in assay [5] (cho) and 2900 nM (antagonist) in assay [2] (cho).

`CCCC[C@H](NC(C)=O)C(=O)N[C@H]1CC(=O)NCCCC[C@@H](C(N)=O)NC(=O)[C@H](Cc2c[nH]c3ccccc23)NC(=O)[C@@H]2CCCCN2C(=O)[C@@H](Cc2ccc(-c3ccccc3)cc2)NC(=O)[C@H](C2CCCCC2)NC1=O`: the IC50 is 50 nM (antagonist) in assay [3], > 10000 nM in assay [4], > 10000 nM in assay [5] and > 10000 nM in assay [2]. The concentration giving a half-maximal response (EC50) in assay [1] was > 500 nM; in assay [6], 1 nM (agonist).

With `CCCC[C@H](NC(C)=O)C(=O)N[C@H]1CC(=O)NCCCC[C@@H](C(N)=O)NC(=O)[C@H](Cc2c[nH]c3ccccc23)NC(=O)[C@@H]2CCCCN2C(=O)[C@@H](Cc2ccc(-c3ccccc3)cc2)NC(=O)[C@H](C(C)C)NC1=O`, the IC50 is 7.3 nM (antagonist) in assay [3], 4700 nM (antagonist) in assay [4], > 10000 nM in assay [5] and 4900 nM (antagonist) in assay [2]. In addition, the 50% effective concentration (EC50) in assay [1] is recorded as 330 nM (agonist); in assay [6], 0.23 nM (agonist).

Regarding `CCCC[C@H](NC(C)=O)C(=O)N[C@H]1CC(=O)NCCCC[C@@H](C(N)=O)NC(=O)[C@H](Cc2c[nH]c3ccccc23)NC(=O)[C@@H]2CCCN2C(=O)[C@@H](Cc2ccc3ccccc3c2)NC(=O)[C@H](Cc2cnc[nH]2)NC1=O`, in assay [1], the EC50 is given as 89 nM (agonist). The IC50 in assay [2] is recorded as 880 nM (antagonist).

Turning to `CCCC[C@H](NC(C)=O)C(=O)N[C@H]1CC(=O)NCCCC[C@@H](C(N)=O)NC(=O)[C@H](Cc2c[nH]c3ccccc23)NC(=O)[C@@H]2CCCN2C(=O)[C@@H](CCCC)NC(=O)[C@H](Cc2cnc[nH]2)NC1=O`, the IC50 in assay [2] was > 10000 nM.

For the compound `CCCC[C@H](NC(C)=O)C(=O)N[C@H]1CC(=O)NCCCC[C@@H](C(N)=O)NC(=O)[C@H](Cc2c[nH]c3ccccc23)NC(=O)[C@@H]2CCCCN2C(=O)[C@@H](Cc2ccc(Cc3ccccc3)cc2)NC(=O)[C@@H]2CC3CCCCC3N2C1=O` (stereo not given in full) (Ac-[Nle]D[Oic(3aξ,7aξ)][X2][Pip]WK-NH2; lactam 2-7), the IC50 in assay [3] was 24 nM (antagonist); in assay [4], 1600 nM (antagonist); in assay [5] it was > 1000 nM; in assay [2] it was > 1000 nM. Further, the EC50 in assay [6] is recorded as 31 nM (agonist).

Consider `CCCC[C@H](NC(C)=O)C(=O)N[C@H]1CC(=O)NCCCC[C@@H](C(N)=O)NC(=O)[C@H](Cc2c[nH]c3ccccc23)NC(=O)[C@@H]2CCCN2C(=O)[C@H]2Cc3ccccc3CN2C(=O)[C@H](Cc2cnc[nH]2)NC1=O`, for which the IC50 in assay [3] (cho), in assay [5] (cho) and in assay [2] (cho) was > 10000 nM in each case.

For `CCCC[C@H](NC(C)=O)C(=O)N[C@H]1CC(=O)NCCCC[C@@H](C(N)=O)NC(=O)[C@H](Cc2c[nH]c3ccccc23)NC(=O)[C@@H]2CCCN2C(=O)[C@@H](CCC(N)=O)NC(=O)[C@H](Cc2c[nH]cn2)NC1=O`, the IC50 in assay [3], in assay [4], in assay [5] and in assay [2] was > 10000 nM each time.

In the case of `CCCC[C@H](NC(C)=O)C(=O)N[C@H]1CC(=O)NCCCC[C@@H](C(N)=O)NC(=O)[C@H](Cc2c[nH]c3ccccc23)NC(=O)[C@@H]2CCCN2C(=O)[C@@H](Cc2cnc[nH]2)NC(=O)[C@H](Cc2cnc[nH]2)NC1=O`, the IC50 in assay [2] was > 10000 nM.

These data come from ChEMBL document CHEMBL1139880, “Potent and selective agonists of human melanocortin receptor 5: cyclic analogues of alpha-melanocyte-stimulating hormone” (J Med Chem, 2007).
